HDAC3 inh: HDAC3 deacetylase inhibitors, primary screen, biochemical, fluorescence, cell-free homogeneous; recombinant HDAC3, fluorogenic peptide/trypsin coupled; inhibition, % at 8.3 µM; 320,000 compounds, 0.15% hits; in the data active = inhibition above about 26%, passing the limit was not always enough; inconclusive = no clear call, values can overlap the other calls
Arr AP2 block: inhibitors of beta-arrestin/AP2 binding, primary screen, biochemical, GPCR trafficking, flow cytometry; FITC-arrestin peptide / GST-AP2 beads; AP2 beta2 appendage carries R879A mutation; inhibition, % at 10 µM; 340,000 compounds, 0.31% hits; AID 504490, 2011;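 active = inhibition above a set limit, near 3 SD of compounds lacking own fluorescence, cut at about 54% in these data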;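 also: plate controls were DMSO wells for no effect and 5 µM unlabelled arrestin peptide for full effect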
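Test system: GST-tagged AP2 beta2-adaptin appendage (R879A) on 4 µm glutathione beads; also added: fluorescein-tagged arrestin peptide at 50 nM final; timing: 12 min plus 1 h, RT; signal: flow cytometry, FL1 (488/535 nm); read-out: percent drop in bead-associated FITC signal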
LANA-H2A inh: blockers of LANA interaction with H2A/H2B – biochemical, FP readout, HTS, primary screen; Protein LANA1 (Human herpesvirus 8 type P (isolate GK18)), Q9QR71; cell-free LANA-H2A/H2B peptide, fluorescence polarization; inhibition, % (no concentration beside the values); 320,000 compounds, 0.6% hits; in the data active = inhibition mostly above about 10%, no sharp cut-off; inactive = mostly below about 6.7%
DSG3 Ab inh: inhibitors of pemphigus antibody binding to DSG3, primary screen, biochemical, bead-based, flow cytometry, scFv-GFP | 310,000 compounds, 0.48% hits | Desmoglein-3 (Homo sapiens), P32926 | binding (percent of control), % at 10 µM | DSG3-coupled beads, scFv-anti-DSG3-GFP binding; active compounds read low | AID 588358, 2011;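 active = binding more than 3 SD below its plate's average and above zero; inconclusive = below that plate limit but binding exactly zero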;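 also: hits lower antibody fragment binding to DSG3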
Target sequence (P32926 whole entry, looked up, the tested form may be a part): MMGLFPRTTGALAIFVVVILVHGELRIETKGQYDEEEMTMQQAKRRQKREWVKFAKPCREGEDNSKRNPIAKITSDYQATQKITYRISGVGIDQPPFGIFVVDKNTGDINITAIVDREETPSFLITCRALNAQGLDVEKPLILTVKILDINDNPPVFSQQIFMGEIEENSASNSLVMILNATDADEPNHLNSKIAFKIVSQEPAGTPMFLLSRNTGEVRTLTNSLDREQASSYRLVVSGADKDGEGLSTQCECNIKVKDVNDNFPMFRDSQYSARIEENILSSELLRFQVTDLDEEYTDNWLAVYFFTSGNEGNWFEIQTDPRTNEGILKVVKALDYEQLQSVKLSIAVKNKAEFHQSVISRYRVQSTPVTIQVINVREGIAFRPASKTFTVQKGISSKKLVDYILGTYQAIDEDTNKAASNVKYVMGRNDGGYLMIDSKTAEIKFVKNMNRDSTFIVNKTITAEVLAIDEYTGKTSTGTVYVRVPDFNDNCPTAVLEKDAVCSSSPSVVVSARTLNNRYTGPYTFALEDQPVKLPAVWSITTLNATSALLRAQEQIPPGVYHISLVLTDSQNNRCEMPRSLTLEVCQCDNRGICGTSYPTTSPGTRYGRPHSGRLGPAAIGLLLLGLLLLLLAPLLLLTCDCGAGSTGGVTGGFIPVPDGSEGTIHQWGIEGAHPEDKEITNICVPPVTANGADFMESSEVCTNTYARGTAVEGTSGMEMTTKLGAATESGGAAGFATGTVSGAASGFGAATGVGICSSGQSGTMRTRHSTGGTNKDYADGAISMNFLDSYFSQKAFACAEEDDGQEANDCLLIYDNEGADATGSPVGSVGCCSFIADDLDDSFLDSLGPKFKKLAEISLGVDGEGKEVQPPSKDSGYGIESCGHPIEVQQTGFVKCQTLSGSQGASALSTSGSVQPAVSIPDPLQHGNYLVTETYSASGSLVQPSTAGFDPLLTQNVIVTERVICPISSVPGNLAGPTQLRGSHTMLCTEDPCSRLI
T cell modulator: modulators of CD8 T cell-vesicle binding, primary screen, mouse 2C CD8+ T cells, flow cytometry; response (vesicle binding), % at 7 µM; 2C CD8+ T cell-vesicle binding; active compounds read low; 330,000 compounds, 0.068% hits;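 active = response, share of CD8 T cells binding vesicles, and their 90th percentile fluorescence all below set limits, cut at about 80% in these data, passing the limit was not always enough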;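 also: values below 100% mean blocked vesicle binding to the CD8+ T cells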
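Assay system – 2C mouse CD8+ T cells · Also added – QL9-loaded Drosophila micro-vesicles · Timing – Cell–vesicle co-incubation 1.5 h at 37 °C, staining 20 min on ice · Signal – flow cytometry of vesicle-bound cells · Measure – percent CD8+ FL2 mean versus row control · Controls – Peptide-free naked vesicles (low) and QL9 vesicles with 0.7% DMSO vehicle (high)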
Arr-AP2 CP1: inhibitors of arrestin peptide binding to AP2, confirmation, biochemical, cherry pick 1, flow cytometry beads. 1,300 compounds, 2% hits. inhibition, % at 10 µM. GST-AP2 beads, FITC arrestin peptide binding; GST-fused beta2-adaptin appendage, R879A mutant. shares compounds with Arr AP2 block;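 active = inhibition above a set limit, roughly 3 SD of non-fluorescent compound noise, cut at about 38% in these data; inactive = inhibition at or below that limit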;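 also: loss of bead fluorescence from 50 nM FITC arrestin peptide bound to appendage; 0% = negative control wells and 100% = excess unlabelled arrestin peptide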
GST-FITC bead: GST-fluorescein capture on glutathione beads, confirmation, artefact control for arrestin-AP2 inhibitor project, biochemical, cherry pick 1, flow cytometry. inhibition, % at 10 µM. GST-fluorescein binding to GSH beads, fluorescence, counter-screen. AID 588338, 2011. shares compounds with Arr AP2 block. 1,300 compounds, 2% hits;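 active = inhibition above 50%, about 3 SD of the inhibition seen with non-fluorescent compounds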;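 also: fluorescein maleimide labelled GST captured on 4 micron glutathione beads; higher means more loss of bead fluorescence from quenching or blocked binding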
Starred values were filed as active, the others as inactive. Rows were chosen to be rich in hits. Some 1.5% of all compounds tested hit in one or more screens of this group.

For COc1ccc(-c2nnc(SCC(=O)NC3CCCCC3)n2N)cc1 the results were Arr AP2 block -2.7 and DSG3 Ab inh 92.0.
Screening CC1=C(C)CS(=O)N(c2ccc(S(N)(=O)=O)cc2)C1 (stereo not drawn) returned HDAC3 inh 2.4, Arr AP2 block 3.4, LANA-H2A inh -2.9 and T cell modulator 239.0.
O=C(NCCCN1CCCC1=O)c1cc(=O)c2ccccc2o1 was read as HDAC3 inh 0.5, Arr AP2 block 74.0*, LANA-H2A inh 0.6, DSG3 Ab inh 100.8, T cell modulator 513.7, Arr-AP2 CP1 3.9 and GST-FITC bead 0.9.
For C[C@H](CO)N1C[C@H](C)[C@@H](CN(C)C(=O)Nc2ccc(C(F)(F)F)cc2)Oc2ccc(NS(=O)(=O)c3ccccc3)cc2C1=O the results were HDAC3 inh 12.9, Arr AP2 block -0.9, LANA-H2A inh 18.7, DSG3 Ab inh 98.9 and T cell modulator 340.2.
`CC(C)COC(=O)N(C)C[C@H]1OCc2cnnn2CCCC(=O)N([C@H](C)CO)C[C@H]1C` gave DSG3 Ab inh 98.8.
`Cc1cc(C(=O)CCl)c(C)n1-c1cccc([N+](=O)[O-])c1` gave HDAC3 inh -4.1, Arr AP2 block 62.2*, LANA-H2A inh 0.5, DSG3 Ab inh 103.8, T cell modulator 579.0, Arr-AP2 CP1 8.7 and GST-FITC bead 0.7.
For COc1ccc(F)cc1C(=O)C1CCCN(Cc2cn(C)c3ccccc23)C1 (stereo not drawn) the results were HDAC3 inh 2.9, Arr AP2 block 54.5*, LANA-H2A inh -6.9, DSG3 Ab inh 93.0, T cell modulator 225.1, Arr-AP2 CP1 13.3 and GST-FITC bead -6.2.
Screening COc1ccc(NC(=O)CCCC(=O)c2ccccc2)cc1OC returned HDAC3 inh -1.8, Arr AP2 block 60.6*, LANA-H2A inh 6.0, DSG3 Ab inh 92.3, T cell modulator 22.5, Arr-AP2 CP1 -7.4 and GST-FITC bead -6.6.
COc1ccccc1NC(=O)CC(=O)c1ccccc1 was read as HDAC3 inh -8.7, Arr AP2 block -6.0, LANA-H2A inh -0.1, DSG3 Ab inh 106.8, T cell modulator 221.7, Arr-AP2 CP1 1.1 and GST-FITC bead 1.3.
`CC12CCC(=O)N1C(C(=O)N1CCN(S(=O)(=O)c3cccc(C(F)(F)F)c3)CC1)CS2` (stereo not drawn) gave Arr AP2 block 56.5*, DSG3 Ab inh 112.7, T cell modulator 359.2, Arr-AP2 CP1 -0.5 and GST-FITC bead -3.8.
Cc1ccc(CN2C(=O)CCC2C(=O)NCCN2CCN(c3cccc(Cl)c3)CC2)cc1 (stereo not drawn) was read as Arr AP2 block 5.8, LANA-H2A inh -1.2, DSG3 Ab inh 108.5, T cell modulator 186.7, Arr-AP2 CP1 6.6 and GST-FITC bead 1.7.
Screening NS(=O)(=O)c1ccc(CCNS(=O)(=O)c2cccc3nsnc23)cc1 returned HDAC3 inh 4.3, Arr AP2 block 61.5*, LANA-H2A inh -2.3, T cell modulator 165.4, Arr-AP2 CP1 -7.5 and GST-FITC bead -4.7.
`COc1ccc(C(=O)C2CCCN(C(=O)C3=CCCC3)C2)cc1OC` (stereo not drawn) gave HDAC3 inh -3.5, Arr AP2 block 59.4*, LANA-H2A inh 2.6, DSG3 Ab inh 103.5, T cell modulator 242.7 and Arr-AP2 CP1 -10.1.
CCOc1ccc(CCNC(=O)c2c(C)nn(-c3ccccc3)c2Cl)cc1OCC was read as HDAC3 inh -0.1, Arr AP2 block -2.5, LANA-H2A inh 4.5, DSG3 Ab inh 117.3 and T cell modulator 504.3.
`COc1ccc(OCCN2CCN(C(=O)c3ccc(OC(F)F)c(OC)c3)CC2)cc1` gave HDAC3 inh -10.3, Arr AP2 block -3.3, LANA-H2A inh 6.5 and T cell modulator 258.8.
COc1ccc(N(C(=O)c2snc(C(N)=O)c2N)C(CC(C)C)C(=O)NCC2CCCO2)cc1 (stereo not drawn) was read as HDAC3 inh -4.2, Arr AP2 block -1.1, LANA-H2A inh -1.8, DSG3 Ab inh 100.3 and T cell modulator 211.7.
For CSc1nnc(C2CCN(CC(=O)Nc3ccccc3N3CCOCC3)CC2)n1C(C)C the results were HDAC3 inh 2.7, Arr AP2 block -2.9, LANA-H2A inh 1.0, DSG3 Ab inh 110.8 and T cell modulator 607.9.
Screening CCN1/C(=C/c2ccc3cc(C)ccc3[n+]2CC)Sc2ccc3sccc3c21 returned HDAC3 inh 11.2, Arr AP2 block 75.1*, LANA-H2A inh -5.6, DSG3 Ab inh 12.2, T cell modulator inactive, Arr-AP2 CP1 42.5* and GST-FITC bead 139.7*.
For COc1cc(OC)cc(C(=O)NC(C(=O)NNC(=O)c2ccc(C)cc2)C(C)C)c1 (stereo not drawn) the results were HDAC3 inh -2.0, Arr AP2 block 62.9*, LANA-H2A inh -0.8, DSG3 Ab inh 97.1, T cell modulator 87.5, Arr-AP2 CP1 3.7 and GST-FITC bead -1.8.
Cc1cc(NC(=O)c2ccccc2F)n(-c2nc3ccccc3[nH]2)n1 was read as HDAC3 inh 3.4, Arr AP2 block 19.9, LANA-H2A inh 1.2, DSG3 Ab inh 102.6, T cell modulator 430.9, Arr-AP2 CP1 4.5 and GST-FITC bead -7.1.
For O=S(=O)(c1ccccc1)C(Br)S(=O)(=O)c1ccccc1 the results were DSG3 Ab inh 104.0.
O=C(Cn1nc(Cl)nc1Cl)c1ccc(F)cc1 was read as HDAC3 inh -4.0, Arr AP2 block -1.7, LANA-H2A inh -4.3, DSG3 Ab inh 100.2 and T cell modulator 437.5.
CCOC(=O)C(N=Nc1nn[nH]n1)C(C)=O (stereo not drawn) was read as DSG3 Ab inh 102.0.

Source: PubChem
